Rows were chosen to be rich in hits. Some 9% of all compounds tested hit in one or more screens of this group.
M1 agonist – M1 muscarinic receptor agonism | CHO-M1 cells, Fluo-4 calcium fluorescence, agonist mode; hits give high values | B-score at 10 µM | 64,000 tested, 3% active;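 active means fluorescence rise, raw or as B-score row- and column-corrected plate score, outside the 99.7% band of its plate's samples, either direction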
Htt clearance – mutant huntingtin protein clearance. HeLa Exon1htt(103Q)mCFP, aggregate imaging; zero = plate's median compound well. inhibition, % at 1.5 µM. 47,000 tested, 0.42% active. AID 853;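 active means inhibition of aggregate fluorescence above about 70%, also judged a hit by eye on the cell image, limit read from the data, passing the limit was not always enough; inconclusive means no rule stated for this call; inactive means not judged a hit on image review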;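 further: cells exposed to compound for three days before fixation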
M1 antag – blocks the rat M1 muscarinic receptor response to acetylcholine; CHO-M1 cells, Fluo-4 calcium, ACh EC80 antagonist mode; hits give low values; B-score at 10 µM; 64,000 tested, 3.4% active;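 active means calcium fluorescence response, raw or row-and-column corrected B-score, differing from the plate sample mean either way at a set confidence level, mostly lower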
Target sequence (P08482 whole entry, looked up): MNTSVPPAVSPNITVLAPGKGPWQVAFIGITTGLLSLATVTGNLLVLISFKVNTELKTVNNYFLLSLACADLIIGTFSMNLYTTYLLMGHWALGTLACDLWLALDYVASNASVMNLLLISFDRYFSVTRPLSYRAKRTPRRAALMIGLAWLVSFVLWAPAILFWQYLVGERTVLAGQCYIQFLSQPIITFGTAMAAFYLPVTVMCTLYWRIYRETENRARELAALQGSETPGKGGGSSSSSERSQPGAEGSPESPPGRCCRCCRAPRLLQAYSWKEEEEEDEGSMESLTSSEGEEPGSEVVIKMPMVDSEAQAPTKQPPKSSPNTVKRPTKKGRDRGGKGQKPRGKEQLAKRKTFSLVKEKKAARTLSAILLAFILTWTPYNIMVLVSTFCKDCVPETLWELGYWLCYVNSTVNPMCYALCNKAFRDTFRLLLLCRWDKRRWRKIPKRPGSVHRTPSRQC
AP complement – alternative pathway complement inhibition, orthogonal assay | Human serum alternative complement pathway, LPS-coated ELISA, C3 deposition; tested in compound mixtures | inhibition, % at 5 µM | 62,000 tested, 0.08% active;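 active means inhibition above 30% in each of the two pooled mixtures holding the compound, so the lower value exceeds 30%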;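 further: 0% = serum in Mg-EGTA without compound and 100% = EDTA serum blank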
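Test system: human serum alternative complement pathway, C3 deposition on LPS-coated wells; also added: Plate-bound LPS; doses: 5 µM per compound in ten-compound mixtures; schedule: 1 h at 37 °C; detection: Anti-C3 ELISA, OD 450 nm; evaluation: percent inhibition of C3 deposition onto LPS; repeats: two pool placements per compound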
D1 mod – D1 dopamine receptor (human) allosteric modulation. HEK293 D1, CRE-luciferase, dopamine EC30 potentiation; actives deviate in either direction. AID 641. P21728. 58,000 tested, 5.9% active. B-score at 10 µM;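 active means luminescence count or its row- and column-corrected plate score outside the 99.7% band of the plate's sample wells, on either side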
M1 agonist conf – rat M1 muscarinic agonism, confirmation | shares compounds with M1 agonist | CHO-M1 cells, Fluo-4 calcium fluorescence, agonist mode; actives lie on both sides | fluorescence change (max-min) at 10 µM | 1,700 tested, 19% active | AID 1488;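 active means fluorescence change differs from the solvent-only DMSO control mean at a set confidence level in both duplicate runs; inconclusive means differs from solvent-only control mean in just one of two runs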;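 further: an EC20 dose of acetylcholine follows compound addition during the same imaging run; raw fluorescence intensity difference in instrument units with no normalization to controls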
M4 agonist ctr – counter-screen for M1 agonists: activity at rat M4 receptor. shares compounds with M1 agonist. CHO M4/Gqi5 cells, Fluo-4 calcium fluorescence, agonist mode; actives lie on both sides. fluorescence change (max-min) at 10 µM. 1,700 tested, 9% active. AID 1741;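 active means fluorescence change differing from the plate's solvent-only control wells at 99.7% confidence in both duplicates, whether higher or lower; inconclusive means differs from solvent controls in only one of two duplicates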
M1 antag confirm – confirmation of rat M1 muscarinic receptor antagonists. AID 677. 1,700 tested, 43% active. CHO-M1 cells, Fluo-4 calcium, ACh EC80 antagonism; hits give low values. shares compounds with M1 antag. calcium response (max-min fluorescence) at 10 µM;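 active means calcium response below the same-plate mean of wells given acetylcholine alone at its 80%-effect dose, minus 3 SD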;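 further: raw fluorescence intensity difference in arbitrary instrument units and not normalized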
mGluR4 antag – acts on human mGluR4 in M1 antagonist selectivity test; shares compounds with M1 antag; CHO-mGluR4 calcium flux, Fluo-4 fluorescence, glutamate EC80; hits give low values; fluorescence response (max-min) at 10 µM; 1,700 tested, 0.9% active; AID 678;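 active means fluorescence response below the plate's average for near-maximal glutamate wells, less 3 SD of those wells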;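 further: raw unnormalized fluorescence span taken in the window right after glutamate addition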
D1 PAM confirm – confirmation of human D1 dopamine receptor allosteric modulators | shares compounds with D1 mod | HEK293 D1 CRE-luciferase, dopamine EC30 potentiation; hits give high values | luminescence at 10 µM | 2,200 tested, 88% active | AID 642;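 active means luminescence in either of two replicates above the same-plate mean plus 3 SD of the low-dose dopamine control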
D1 no dopamine – D1 (human) signaling in absence of dopamine; shares compounds with D1 mod; HEK293 D1 CRE-luciferase, luminescence, no dopamine; hits give high values; luminescence at 10 µM; 1,900 tested, 0.8% active; in the data active means luminescence above about 3900
Isoprot counter – alters isoproterenol CRE-luciferase response in HEK293 cells; shares compounds with D1 mod; HEK293 D1 CRE-luciferase, isoproterenol EC30 counter-screen; calls only at 10 µM; 2,200 tested, 63% active;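 active means luminescence in either replicate above plate mean of wells with a partly effective reference agonist dose plus 3 SD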;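 further: isoproterenol raises cAMP through native beta-adrenoceptor Gs so signal bypasses D1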
Numbers without * were called inactive; i = inactive; ? = inconclusive; . = not tested or not shown; + = active, no number.

SMILES | M1 agonist | Htt clearance | M1 antag | AP complement | D1 mod | M1 agonist conf | M4 agonist ctr | D1 PAM confirm | Isoprot counter | others
COc1nc(N(c2ccccc2)c2ccccc2)nc(-n2ccnc2)n1 | 3.4* | -15 | -1 | 6 | 4.3* | -11 | -28 | 12628* | + | D1 no dopamine=1456
O=S(=O)(Nc1cccc2ccccc12)N1CCCC1 | 0.25 | -36 | -1.2 | 20 | -0.28 | . | . | . | .
O=C(c1nn(Cc2ccccc2)c(=O)c2ccccc12)N1CCN(C/C=C/c2ccccc2)CC1 | . | -10 | . | . | . | . | . | . | .
CCOc1ccc(C(=O)Nc2ccc3c(c2)OCCO3)cc1OC | 0.56 | -37 | 0.012 | -12 | -0.056 | . | . | . | .
O=C1N2CN(C(c3ccccc3)c3ccccc3)CN=C2SC1(CO)CO | 1.4 | -19 | -0.21 | 9 | -0.53 | . | . | . | .
CCN1CCN(Cc2coc3ccc(C)cc3c2=O)CC1 | 0.012 | . | -0.26 | 6 | -0.13 | . | . | . | .
CCC(=O)N1CCN(c2ccc(NC(=O)c3ccc4c(c3)OCO4)cc2)CC1 | 0.19 | -12 | -1 | 22 | -0.34 | . | . | . | .
N#Cc1ccc(CSc2nnc(-c3cccs3)n2-c2ccccc2)cc1 | 0.092 | . | -0.72 | -1 | 1.1 | . | . | . | .
COc1ccc(C(=O)N2CCN(C(=O)Cc3ccccc3)CC2)cc1OC | -0.56 | . | -3.7* | 0 | -0.0051 | . | . | . | . | M1 antag confirm=519;mGluR4 antag=181
Cc1cc(NS(=O)(=O)Cc2ccccc2)no1 | 0.034 | -48 | -0.46 | 17 | -0.63 | . | . | . | .
CCOc1ccc(-c2nc(CSCC(=O)N3CCN(C(=O)c4ccco4)CC3)c(C)o2)cc1 | -3.5* | . | -0.36 | 28 | 3.6* | ? | -42 | 5924 | + | D1 no dopamine=1480
CCOC(=O)C1CCN(C(=O)CSCc2nc(-c3ccc(OCC)cc3)oc2C)CC1 | 5.1* | . | -1.6 | 16 | 5.7* | -11 | ? | 12112* | + | D1 no dopamine=1828
CCOc1nc(C#N)nc(N2CCCCC2)n1 | -1.6 | . | -1.2* | -1 | 2.6* | . | . | 10912* | + | M1 antag confirm=430*;mGluR4 antag=234;D1 no dopamine=1612
Cc1cccc(-c2c3c(=O)n(C)c(=O)n(C)c3c3cccnn23)c1 | -0.2 | -1 | -0.63 | 16 | 22* | . | . | 23480* | + | D1 no dopamine=1672
O=C(c1ccc(CNS(=O)(=O)c2ccccc2)cc1)N1CCN(Cc2ccccc2)CC1 | . | 22 | . | . | . | . | . | . | .
CCN(CC(=O)Nc1ccc2c(c1)OCCO2)c1nc(-c2cccnc2)nc2ccccc12 | 7.3* | -3 | -0.64 | 8 | 3.6* | -28* | ? | 7472* | + | D1 no dopamine=1256
Nc1c(C(=O)OCC2CCCO2)c2nc3ccccc3nc2n1-c1ccc2c(c1)OCCO2 (centres undefined) | 5.9* | -32 | -0.2 | 24 | 5.1* | -12 | ? | 5800 | i
Cc1ccccc1Nc1nc(N)nc(CSc2nc3ccccc3c(=O)n2CCCO)n1 | 4.1* | . | 0.15 | 5 | 3* | ? | -49 | 8640* | + | D1 no dopamine=1664
CCN=C1SC(C(N)=O)CC(=O)N1CC (centres undefined) | -0.13 | -10 | -15* | 7 | 6.3* | . | . | 10588* | i | M1 antag confirm=651;mGluR4 antag=207;D1 no dopamine=1464
Cc1ccc(N2CCN(CCc3nc4cc(NC(=O)c5ccco5)ccc4n3C)CC2)cc1 | . | -17 | . | -2 | -0.94 | . | . | . | .
CC(=O)OC(C(=O)NCc1ccco1)c1cccnc1 (centres undefined) | 0.97 | -15 | -1* | 1 | -1 | . | . | . | . | M1 antag confirm=657;mGluR4 antag=246
CCCSc1nc(N)c2c3c(sc2n1)CN(C)CC3 | 0.63 | . | -3.9* | -3 | 1 | . | . | . | . | M1 antag confirm=485*;mGluR4 antag=213
CCc1ccccc1N(C(=O)c1cccs1)C1C=CS(=O)(=O)C1 (centres undefined) | 0.041 | . | -0.03 | -2 | 0.0045 | . | . | . | .
Nc1nc2n(n1)C(c1ccco1)CC(c1ccc(F)cc1)N2 (centres undefined) | 2.3* | . | 0.11 | 23 | 7* | ? | ? | 9024* | i | D1 no dopamine=1664
Cc1ccc(SC(C)C(=O)NCc2cccnc2)cc1 (centres undefined) | . | -36 | . | . | . | . | . | . | .
SMILES | M1 agonist | Htt clearance | M1 antag | AP complement | D1 mod | M1 agonist conf | M4 agonist ctr | D1 PAM confirm | Isoprot counter | others
CCOc1ccc(CCNC(=O)c2oc3c(c2C)-c2[nH]ncc2CC3)cc1OCC | 3.2* | . | -0.016 | 12 | 11* | -23* | -74* | 24696* | + | D1 no dopamine=1620
COc1cc(NS(C)(=O)=O)c(OC)cc1NC(=O)c1cccc(F)c1 | -0.64 | . | 1.7 | 13 | -0.0069 | . | . | . | .
CCc1nc2ccccc2c(=O)n1CCCCn1c(CC)nc2ccccc2c1=O | -0.23 | . | 0.98 | 12 | 0.33 | . | . | . | .
C/C=C/Cn1c(SCc2ccccc2)nc2c1c(=O)[nH]c(=O)n2C | 0.67 | . | -2.7* | 9 | 15* | . | . | 16256* | + | M1 antag confirm=589;mGluR4 antag=245;D1 no dopamine=1572
COc1ccccc1N1CCN(S(=O)(=O)c2cnc[nH]2)CC1 | 0.46 | 0 | 0.017 | 17 | 0.48 | . | . | . | .
COc1ccc(-c2nc(CSCC(=O)N3CCC(C(N)=O)CC3)c(C)o2)cc1OC | 0.44 | . | 0.48 | -7 | 0.71 | . | . | . | .
CCCCc1nc2ccccc2n2cc3c(=O)n(C)c(=O)n(C)c3c12 | -1.2 | ? | -0.0088 | 6 | 1.9 | . | . | . | .
COc1ccc(-c2nc(C(N)=O)c3[nH]c(=O)n(-c4cccc(C)c4)c3n2)c(OC)c1 | -0.63 | . | -0.76 | 13 | 7.7* | . | . | 10376* | + | D1 no dopamine=1548
COC(=O)C1CCN(c2cc(=O)n(-c3ccc(OC)cc3)c(=O)[nH]2)CC1 | 0.42 | . | -0.91 | -1 | 1.2 | . | . | . | .
COc1cc(-c2nnc3n2N=C(c2ccccc2)CS3)cc(OC)c1OC | 4.6* | . | -0.35 | 6 | 1.9* | ? | -48 | 7188* | + | D1 no dopamine=1768
COC(=O)CN1CCN(C(c2ccccc2)c2ccccc2)CC1 | -0.041 | -15 | -0.59 | 14 | 0.48 | . | . | . | .

Screens from PubChem BioAssay.
